Measured values published in ChEMBL document CHEMBL4196202, “Discovery and Structure-Based Optimization of Benzimidazole-Derived Activators of SOS1-Mediated Nucleotide Exchange on RAS” (J Med Chem, 2018).
Activity calls are given as the source filed them. The rule behind the calls is not given here.

How the values were obtained:
[1] = target: T1, Son of sevenless homolog 1 (Homo sapiens, UniProt Q07889); test: Activation of human recombinant N-terminal His6-tagged SOS1 (564 to 1049 residues) expressed in BL21-RIL Escherichia coli assessed as SOS1-RAS complex formation by measuring exchange of GTP to BODIPY-GDP measured every 3 secs for 30 mins by nucleotide exchange assay
T1 sequence (Q07889 whole entry): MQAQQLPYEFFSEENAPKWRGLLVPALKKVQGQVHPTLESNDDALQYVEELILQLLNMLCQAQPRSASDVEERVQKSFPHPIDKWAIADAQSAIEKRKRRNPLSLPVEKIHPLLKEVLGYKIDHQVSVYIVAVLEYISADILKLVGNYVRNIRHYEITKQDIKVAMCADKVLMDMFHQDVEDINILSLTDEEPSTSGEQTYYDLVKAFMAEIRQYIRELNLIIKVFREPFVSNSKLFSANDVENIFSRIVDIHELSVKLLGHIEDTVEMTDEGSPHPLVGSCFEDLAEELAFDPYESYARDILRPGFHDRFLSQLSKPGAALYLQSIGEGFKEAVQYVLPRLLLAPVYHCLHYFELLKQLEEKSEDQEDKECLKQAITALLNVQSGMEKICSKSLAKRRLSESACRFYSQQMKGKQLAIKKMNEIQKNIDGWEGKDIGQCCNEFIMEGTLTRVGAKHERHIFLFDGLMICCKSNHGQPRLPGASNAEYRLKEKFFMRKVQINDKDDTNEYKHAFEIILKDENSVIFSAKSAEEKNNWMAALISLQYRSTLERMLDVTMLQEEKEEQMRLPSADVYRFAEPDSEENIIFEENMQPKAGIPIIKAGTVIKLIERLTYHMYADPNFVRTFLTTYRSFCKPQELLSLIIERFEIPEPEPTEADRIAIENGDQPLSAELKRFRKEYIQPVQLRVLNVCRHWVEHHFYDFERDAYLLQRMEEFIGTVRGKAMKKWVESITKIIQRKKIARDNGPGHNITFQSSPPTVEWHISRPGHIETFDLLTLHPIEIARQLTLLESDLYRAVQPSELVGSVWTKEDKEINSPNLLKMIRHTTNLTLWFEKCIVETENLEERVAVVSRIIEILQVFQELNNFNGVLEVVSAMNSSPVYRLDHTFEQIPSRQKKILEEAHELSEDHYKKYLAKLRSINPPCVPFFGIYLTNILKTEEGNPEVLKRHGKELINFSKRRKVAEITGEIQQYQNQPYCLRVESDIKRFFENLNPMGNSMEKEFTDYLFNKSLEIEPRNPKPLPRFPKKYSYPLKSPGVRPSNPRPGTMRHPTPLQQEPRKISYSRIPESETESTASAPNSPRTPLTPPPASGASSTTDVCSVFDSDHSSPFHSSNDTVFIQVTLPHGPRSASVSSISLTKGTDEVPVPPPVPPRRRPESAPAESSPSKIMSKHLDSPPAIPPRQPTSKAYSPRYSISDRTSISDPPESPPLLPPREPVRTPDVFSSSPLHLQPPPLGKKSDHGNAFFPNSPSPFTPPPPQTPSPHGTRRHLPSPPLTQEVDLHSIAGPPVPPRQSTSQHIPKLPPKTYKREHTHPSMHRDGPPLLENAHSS

[2] = target: T2, Son of sevenless homolog 1 (Homo sapiens) (UniProt Q07889); test: Activation of human recombinant N-terminal His6-tagged SOS1 (564 to 1049 residues) expressed in BL21-RIL Escherichia coli assessed as SOS1-RAS complex formation by measuring exchange of GTP to BODIPY-GDP measured every 3 secs for 30 mins by nucleotide exchange assay relative to control; set-up: concentration or dose not given beside the values
T2 sequence (whole entry): T1 sequence (Q07889 whole entry)

[3] = target: T1, Son of sevenless homolog 1; test: Binding affinity to human recombinant N-terminal His6-tagged SOS1 (564 to 1049 residues) expressed in BL21-RIL Escherichia coli by fluorescent probe S2 based fluorescence polarization anisotrophy saturation binding assay
[4] = target: T1, Son of sevenless homolog 1; test: Binding affinity to human recombinant N-terminal His6-tagged SOS1 (564 to 1049 residues) expressed in BL21-RIL Escherichia coli by fluorescent probe S1 based fluorescence polarization anisotrophy saturation binding assay
Outline: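 SOS1cat (aa 564–1049) was titrated in a 12-point, 2-fold series from 10 μM top against 50 nM fluorescein-labeled probe. Buffer was 20 mM Tris-HCl pH 7.5, 50 mM NaCl, 1 mM magnesium chloride, with 20 min at room temperature in the dark. Anisotropy was read and Kd reported as mean ± SD of at least three independent experiments.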

[5] = target: T2, Son of sevenless homolog 1 (Homo sapiens); test: Biphasic activity at of SOS1 in human HeLa cells expressing wild type KRAS assessed as reduction in ERK1/2 T202/Y204 phosphorylation at 1.5 to 100 uM (higher range) incubated for 30 mins by In-cell Western assay; format: cell-based
[6] = target: T2, Son of sevenless homolog 1 (Homo sapiens); test: Biphasic activity at of SOS1 in human HeLa cells expressing wild type KRAS assessed as induction of ERK1/2 T202/Y204 phosphorylation at 1.5 to 100 uM (lower range) incubated for 30 mins by In-cell Western assay; format: cell-based
[7] = target: T2, Son of sevenless homolog 1 (Homo sapiens); test: Activation of SOS1 in human NCI-H727 cells expressing KRAS G12V mutant assessed as induction of ERK1/2 T202/Y204 phosphorylation at 1.5 to 100 uM (lower range) incubated for 30 mins by In-cell Western assay; format: cell-based
[8] = target: T1, Son of sevenless homolog 1; test: Activation of SOS1 in human HeLa cells expressing wild type KRAS assessed as induction of ERK1/2 T202/Y204 phosphorylation incubated for 30 mins by In-cell Western assay; format: cell-based
[9] = target: T2, Son of sevenless homolog 1 (Homo sapiens); test: Activation of SOS1 in human NCI-H727 cells expressing KRAS G12V mutant assessed as induction of ERK1/2 T202/Y204 phosphorylation at 1.5 to 100 uM (higher range) incubated for 30 mins by In-cell Western assay; format: cell-based
[10] = target: Son of sevenless homolog 1 (Homo sapiens, UniProt Q07889); test: Activation of SOS1 in human NCI-H727 cells expressing KRAS G12V mutant assessed as induction of ERK1/2 T202/Y204 phosphorylation incubated for 30 mins by In-cell Western assay; format: cell-based

Structure (SMILES)	EC50 [1] [µM]	Activity [2] [%]	Kd [3] [µM]	other results
Cc1cc2nc(N3CCNCC3)n(Cc3cc(C)c(F)c(C)c3)c2cc1C	3.7	270		
Cc1cc(Cn2c(N3CCNCC3)nc3c(N4CCCCC4)cc(Cl)cc32)cc(C)c1F			0.2	
Cc1cc(Cn2c(N3CCNCC3)nc3c(-c4ccccc4C(C)C)cc(Cl)cc32)cc(C)c1F				Kd [4]: 0.39 µM
CCc1ccccc1-c1cc(Cl)cc2c1nc(N1CCNCC1)n2Cc1cc(C)c(F)c(C)c1				Kd [4]: 0.21 µM
Cc1cc2nc(N3CCNCC3)n(Cc3ccc(F)c(C(F)(F)F)c3)c2cc1C	8.1	263		
Cc1cc(Cn2c(N3CCNCC3)nc3c(N4CCC[C@H]4CN)cc(Cl)cc32)cc(C)c1F			0.14	Activity [5]: Active; Activity [6]: Active; Activity [7]: Active; EC50 [8]: 3.2 µM; Activity [9]: Active; EC50 [10]: 7.3 µM
Fc1ccc(CN2C3=NCCCN3c3ccccc32)cc1	63	40		
Cc1cc(Cn2c(N3CCNCC3)nc3c(-c4cnccn4)cc(Cl)cc32)cc(C)c1F			0.39	
Cc1cc2nc(N3CCNCC3)n(Cc3ccc(F)cc3)c2cc1C	5.9	130		
Fc1ccc(Cn2c(N3CCNCC3)nc3ccccc32)cc1Cl	5.4	109		Activity [5]: inactive; Activity [6]: Active; Activity [7]: Active; EC50 [8]: 21 µM; Activity [9]: inactive; EC50 [10]: 51.4 µM
Cc1cc(Cn2c(N3CCNCC3)nc3c(-c4cccnn4)cc(Cl)cc32)cc(C)c1F			0.45	
Cc1cc2nc(N3CCNCC3)n(Cc3ccc(F)c(Cl)c3)c2cc1C	2.2	211		Activity [5]: Active; Activity [6]: Active; Activity [7]: Active; EC50 [8]: 21.3 µM; Activity [9]: Active; EC50 [10]: 29.1 µM
Cc1cc2nc(N3CCNCC3)n(Cc3ccc(F)c(Cl)c3)c2cc1Cl	3	200		
Cc1cc2nc(N3CCNCC3)n(Cc3ccc(Cl)cc3)c2cc1C	12.4	164		
Fc1ccc(Cn2c(N3CCNCC3)nc3ccc(Cl)cc32)cc1Cl	1	109		
Fc1ccc(Cn2c(N3CCNCC3)nc3ccc(C(F)(F)F)cc32)cc1Cl	4.4	78		
Cc1cc2nc(N3CCCNCC3)n(Cc3ccc(F)c(Cl)c3)c2cc1C	8.5	176		
Cc1cc(Cn2c(N3CCNCC3)nc3c(N4CCC[C@@H]4CO)cc(Cl)cc32)cc(C)c1F			0.38	
Cc1ccc2nc(N3CCNCC3)n(Cc3ccc(F)c(Cl)c3)c2c1	2.4	106		
Cc1cc(Cn2c(N3CCNCC3)nc3c(N4CCC[C@H]4CO)cc(Cl)cc32)cc(C)c1F			0.31	
Cc1cc(Cn2c(N3CCNCC3)nc3c(-c4ccncc4)cc(Cl)cc32)cc(C)c1F			0.24	
Cc1cc2nc(N3CCNCC3)n(Cc3ccc(F)c(C)c3)c2cc1C	4.1	190		
Cc1cc(Cn2c(N3CCNCC3)nc3c(N4CCOCC4)cc(Cl)cc32)cc(C)c1F			0.13	
Cc1cc(Cn2c(N3CCNCC3)nc3c(-c4cncnc4C(C)C)cc(Cl)cc32)cc(C)c1F			0.1	Activity [5]: Active; Activity [6]: Active; Activity [7]: Active; EC50 [8]: 8.8 µM; Activity [9]: Active; EC50 [10]: 13.9 µM
Cc1cc2nc(N3CCNCC3)n(Cc3ccc(F)c(C4CC4)c3)c2cc1C	11.7	151		
